Results published in ChEMBL document CHEMBL4513216, “Probing the Open Global Health Chemical Diversity Library for Multistage-Active Starting Points for Next-Generation Antimalarials” (ACS Infect Dis, 2020).

experiment: Toxicity liver stage against HepG2, at 10uM; format: cell-based; design: test concentration 10 uM, cell line HepG2-A16-CD81EGFP; details: human, HepG2-A16-CD81EGFP cells; read-out: INHIBITION
In short: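 Uninfected HepG2-A16-CD81EGFP cells, 3 × 10^3 per well, 1536-well, plated on prespotted compound at 10 μM final, parasite-free screening media added to match infected plates; puromycin 10 μM positive, DMSO 0.5% negative; run in parallel with 48 h PbLuc assay at 37 °C, 5% CO2; viability by CellTiter-Glo luminescence, normalized to controls.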

Compound	cytotoxicity at 10 µM
CNc1oc(COc2ccc3c(c2)OCO3)nc1C#N	-58.3%
Cc1nn(-c2ccccn2)c2c1C(c1cnn(C)c1)SCC(=O)N2 (stereo not given)	-44.1%
COc1ccc2cc(NC(=O)CCNc3ncccn3)cnc2c1	-43%
Cn1cnc2cc(CCC(=O)Nc3n[nH]c(C4CC4)n3)ccc21	5.21%
Cn1cnnc1S(=O)(=O)C1CCN(C(=O)c2ccco2)CC1	-2.28%
Cc1cccc(CN2CCC23CCCNC3)n1 (stereo not given)	2.55%
COc1ccc(N2CCN(CC(O)c3ccc(C)cc3C)CC2)cc1 (stereo not given)	11.8%
Cc1ccccc1N1CC2(CCN(S(=O)(=O)C3CC3)C2)CC1=O (stereo not given)	3.12%
Cn1cc(CN2CC[C@H]3C[C@H](c4nc(C5CC5)cs4)O[C@@H]3C2)cn1	-6.78%
COCCN1C[C@H]2[C@@H](C1)N(Cc1ccc(C)o1)CC[C@H]2OC	-8.34%
Cc1nn(C)c2cnn(CC(=O)NCc3ccccc3F)c12	7.8%
Cc1c(S(=O)(=O)N(CCc2ccccc2)Cc2ccn(C)n2)cnn1C	3.82%
COCCC(=O)NCc1ccc(-c2ncncc2C(=O)N(C)C)cc1	4.45%
CN(C)Cc1cnc(C2CCN(C(=O)c3cccc(F)c3)C2)[nH]1 (stereo not given)	2.54%
O=C(C1CCOCC1)N1CCCC1c1cncc(CN2CCCC2)n1 (stereo not given)	-0.802%
Cn1ccc(CN2CC(Cc3nccc4cc[nH]c34)C2)n1	9.51%
CCN(CC1CCOC1)C(=O)NCc1nnc2n1CCC2 (stereo not given)	13.6%
NC(=O)CCCNC(=O)CCc1cc(Br)cs1	4.11%
CCOc1ccc(N(C)Cc2nc(C)c(C)o2)cc1	19.9%
COc1ccc(N2CCC(NC(=O)c3ccc(C#N)cc3)CC2)cc1	-14.7%
O=C(Nc1ccccc1F)NC1(CO)CCOCC1	-46.4%
Cc1noc(C(C)Nc2ccc3c(c2)CCC3)n1 (stereo not given)	1.84%

Compound	cytotoxicity at 10 µM
Cc1nn(C)c(C)c1C1CCCN1CCOc1ccccc1C#N (stereo not given)	8.13%
CC(=O)NC1CCCN(Cc2ccc(OCc3ccccn3)cc2)C1 (stereo not given)	1.41%
CN(C)CCCNc1ncnc2cccc(F)c12	9.66%
O=C(NC1(c2nnn(CC3CC3)n2)CCCC1)c1ccccc1	6.48%
CCCOC(=O)C(C)Sc1nnnn1C1CCOCC1 (stereo not given)	18.1%
Cc1ccc(OCCC(=O)NC(C)c2ccncc2)cc1 (stereo not given)	-3.86%
CCC(CNC1CCN(C(C)=O)CC1)Oc1ccccc1Cl (stereo not given)	-13.4%
CN(Cc1cccs1)C(=O)CNC1CCc2ncnn2C1 (stereo not given)	3.03%
CCOc1ccc(C(=O)NCCCNc2ncccn2)cc1	11.5%
Cn1c2ncccc2c(=O)n1CC(=O)Nc1ccc(F)c(F)c1	16.5%
CCNC(=O)NC1CN(Cc2ccccc2N(C)C)C[C@@H]1OC (stereo not given in full)	-8.11%
COc1ccc(C(C)N2CCC(C(=O)NC3CC3)CC2)cc1Cl (stereo not given)	-50.6%
CCC(=O)NC1CCCN(Cc2ccc(-n3ccnc3)cc2)C1 (stereo not given)	-47.8%
Cc1cc(C(=O)N2CCc3c(ncn3CCc3ccccc3)C2)on1	-3.58%
CCN(CC)S(=O)(=O)N1CCCN(CC2CCCO2)CC1 (stereo not given)	5.69%
CC1CCCN(c2ccccc2OCC(=O)NC2CCOCC2)C1 (stereo not given)	-23.5%
CCOCCC(=O)NCc1ccnc(NC2CC2)c1	0.545%
O=C(O)c1ccc(F)c(S(=O)(=O)Nc2ccc(-n3cccn3)c(Cl)c2)c1	2.24%
CC(C)c1noc(CN(Cc2cccs2)C2CC2)n1	-9.15%
O=C(COc1cccc2c1CCC2=O)NCCOc1ccccc1	10.5%
CC(C)C(=O)N1CCN(Cc2csc(-c3ncccn3)n2)CC1	-5.1%
COCC(=O)N1CCC2(CCC2NC(=O)c2ccn(C)c2)CC1 (stereo not given)	-76.4%

Compound	cytotoxicity at 10 µM
CN(Cc1cccnc1)CC1CN(C(N)=O)Cc2nccn2C1 (stereo not given)	-80.3%
Cc1ccc2c(c1)C1(CCNCC1)CN2C(=O)C(C)C	-77%
O=C(c1ccnnc1)N1CCn2cc(CN3CCCCC3)nc2C1	-74.9%
CC(=O)N1CCOC2(CCCN(C(=O)c3ccc(Cl)cc3)C2)C1 (stereo not given)	-66.6%
CCNc1ncc(C(=O)N(C)CCc2nc3cc(Cl)ccc3[nH]2)cn1	-45.8%
CCc1ncc(C(=O)N(CCOC)Cc2ccccc2F)cn1	0.728%
COCCN1CCN(C(=O)C(c2cccc(F)c2)N(C)C)CC1 (stereo not given)	9.63%
Cc1cc(C)n(CCCN(C)C(=O)[C@H]2CCCO2)n1	-13.2%
Cc1ccc(NC(=O)CNC(C)CN2CCOCC2)c(F)c1 (stereo not given)	-51.8%
Cc1cccnc1CN1CCN(C(=O)[C@@]23CNC[C@@H]2CN(C)C3)CC1	2.3%
O=C(c1ccoc1)N1CCn2nc(CN3CCSCC3)cc2C1	-57.8%
O=C(CCC1CC1)N1CCC(n2cc(C3(O)CCCC3)nn2)CC1	9.4%
Cc1cc(CN2CCC3(CC2)CC(C(=O)O)N(C(=O)C2CC2)C3)oc1C (stereo not given)	-7.32%
CC(C)c1nc(CN(C)C(=O)CNC(N)=O)cs1	17.4%
Cc1cc(C)nc(NCCSc2cnn[nH]2)n1	3.22%
Cc1ccsc1-c1nccn1CCN(C)S(C)(=O)=O	-7.36%
COCCN1CCCC2(CCN(c3nc(C)nc4ccsc34)C2)C1=O (stereo not given)	10.7%
CC(C)[C@H]1CN(Cc2ccccn2)C[C@@H]1NC(=O)CC1CCC1	-2.57%
O=C(c1ccoc1)N1CCCN(CC2CCOc3ccccc3C2)CC1 (stereo not given)	0.0531%
OC1(CN(Cc2cccnc2)C2CCCCC2)CNCCOC1 (stereo not given)	-21%
CC(C)c1nnsc1CNC(=O)C1CCN(C(=O)C2CCCC2)CC1	1.05%
CC(C)C1=NOC(c2nc(Cc3ccccc3)no2)C1 (stereo not given)	-3.94%

Compound	cytotoxicity at 10 µM
N#Cc1ccc(CN2CCN(C(=O)C3CCC3)[C@@H]3CS(=O)(=O)C[C@@H]32)cc1	-9.78%
CCOCCn1nc(C)cc1C(=O)N1CCOCC(CO)C1 (stereo not given)	-20%
Cc1ccccc1CSc1nc(N)cc(N2CC[C@@H](O)C2)n1	0.28%
CNc1cccc(C2CCCN(C(=O)c3ccncc3)C2)n1 (stereo not given)	-4.02%
Cc1cc(CN(C)C(=O)c2cccc(N3CCCS3(=O)=O)c2)no1	-10.2%
CC(=O)c1cccc(S(=O)(=O)NCc2cccnc2N(C)C)c1	4.24%
c1csc(-c2nc(CN3CCCCC3Cn3cncn3)cs2)c1 (stereo not given)	-1.19%
CC(NC(=O)NCCCc1n[nH]c(N)c1C#N)c1cccc(Cl)c1 (stereo not given)	-4.14%
CCc1sc(C(=O)N2CCC(Nc3ccc(C)nn3)CC2)cc1C	1.86%
Cc1ccc(NC2CCN(C(=O)c3ccc(C(N)=O)s3)CC2)nn1	1.8%
O=C(c1ccc2c(c1)OCCCO2)N1CCCC(n2ccnc2)C1 (stereo not given)	0.893%
CC(C)c1nc(C2CCCN(C(=O)c3cccc4c3OCO4)C2)no1 (stereo not given)	-12%
CC1CCCN(C(=O)C2CCN(c3snc4ccccc34)CC2)C1 (stereo not given)	10.1%
CC(=O)N1CCN(C(=O)NCc2ccc(Cl)s2)CC1	-15.4%
CCc1nnc2n1CCN(CC(=O)Nc1sccc1C#N)C2	-7.67%
CC(C)c1noc(CN2CCN(C(=O)c3ccccc3F)CC2)n1	-8.08%
Cc1cnn(CCNCc2nc(-c3ccccc3Cl)no2)c1	-9.91%
COc1cc(CNC(=O)NCc2c(C)cc(C)[nH]c2=O)ccc1C	-11.5%
Cc1nc(CN2CCCC(NCCOc3ccccc3)C2)no1 (stereo not given)	-7.98%
CC(C)(C)c1cnc(CN2CCC(c3ccnn3CCO)CC2)o1	-3.15%
Cn1cc(C(=O)NCC2CCN(C(=O)NCC(F)(F)F)CC2)cn1	-3.68%
O=C(CCN1CCCC1C1CCCCC1)N1CCc2sccc2C1 (stereo not given)	-11%

Compound	cytotoxicity at 10 µM
COc1ccc(CNC(=O)Nc2cccnc2N2CCCC2)cc1O	-10.7%
CCN1CCN(C2CCN(Cc3ncc(C(C)(C)C)o3)CC2)C1=O	2.05%
Cc1cnn(C2CCCN(C(=O)c3ccn(C)c(=O)c3)C2)c1 (stereo not given)	4.55%
CCSCCC(=O)NS(=O)(=O)c1ccc2c(c1)OCCO2	0.35%
Cn1cc([C@@H]2CN(S(=O)(=O)c3cccs3)C[C@H]2N)c2ccncc21	1.44%
CC(C)(C)C(=O)NC(c1nccs1)C1CCN(CC2CCCCC2)CC1 (stereo not given)	6.5%
Cc1cccc(CN2CCC3(CCN(c4ncccn4)CC3)C2=O)c1	5.32%
CN(C)C(=O)N1C[C@@H]2CCCO[C@@H]2[C@H](N(C)Cc2ccco2)C1	-7.82%
COCCN1CC[C@@H]2OC[C@H](C(=O)NCc3cccs3)C[C@@H]2C1	2.7%
C[C@@H]1CN(C(=O)c2cccs2)C[C@]12CCN(CCN(C)C)C2=O	4.4%
CCOCC1CN(Cc2cccc(C#N)c2)Cc2nccn2C1 (stereo not given)	-8.22%
c1csc(CN2CCCn3cnc(CN4CCCC4)c3C2)c1	-72.7%
Cc1cnc(N2CC[C@@H]3O[C@@H](COCc4ccccn4)CC[C@@H]32)nc1	-88.3%
CC(C)c1nn(C)c(Cl)c1CNCC(O)c1cccc(F)c1 (stereo not given)	-1.83%
Cc1ccc(N2CCO[C@H]3CN(Cc4ccoc4)C[C@H]32)nn1	-70.7%
COc1ccc(CN2C[C@H](OCC3CCOCC3)[C@H]3COC[C@H]32)cc1	-9.78%
CCOCC1CN(Cc2ccc(F)cc2)Cc2nn(C)cc21 (stereo not given)	-83.3%
O=C(c1cccnc1)N1CCn2nnc(COc3ccccn3)c2C1	-76.2%
O=C(c1ccc(F)cc1F)N1C[C@@H]2CC[C@H]1CN(Cc1ccccc1)C2	5.04%
CS(=O)(=O)N1C[C@H]2CC[C@@H](C1)N(Cc1ccc3nsnc3c1)C2	3.18%
CC(C)c1cc(C(=O)N2C[C@@H]3CC[C@H]2CN(Cc2ccccn2)C3)no1	2.46%
CC(C)CCN1C[C@@H]2C[C@H](C(=O)Nc3cccnc3)[C@H](C1)O2	-82.5%
